Assay results reported in ChEMBL document CHEMBL3616442, “Unconventional Knoevenagel-type indoles: Synthesis and cell-based studies for the identification of pro-apoptotic agents” (Eur J Med Chem, 2015).
Active and inactive are the calls of the source. The calls are words filed in the database; no cut-off is given here.

Legend:
[1] = biological target: Tubulin (Homo sapiens) (UniProt P68371+Q9H4B7+P0DPH7+P68366+Q13509+Q71U36+P04350+Q3ZCM7+P07437+P68363+Q9BQE3+Q6PEY2+Q13885+Q9BVA1+Q9BUF5); assay: Induction of Tubulin depolymerization in human MCF7 cells by immunofluorescence analysis; format: cell-based
In short: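 MCF-7 cells grown and treated on chamber slides, fixed in ice-cold 100% methanol, washed in PBS with 0.1% Triton X-100, blocked 30 min in 5% BSA, then mouse anti-tubulin for 1 h and Alexa 488 secondary for 1 h; DNA counterstained with 0.2 μg/mL propidium iodide for 2 min. Paclitaxel and PBOX-15 served as tubulin controls.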

[2] = test system: HL-60; assay: Antiproliferative activity against human HL60 cells after 3 days incubation by alamar blue method; format: functional; settings: for GI50: HL-60, 72 h
In short: (§1)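 HL-60 and K562 grown in RPMI 1640, MCF-7 in DMEM, each with 10% FCS, penicillin G and streptomycin. Seeded at 4x10⁴ (HL-60, K562) or 2x10⁴ (MCF-7) cells per well with serial compound dilutions, incubated 3 days at 37 °C. Alamar blue added for 3 h at 37 °C in the dark, fluorescence read at ex 544/em 590 nm. IC50 versus untreated controls by linear regression.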

[3] = test system: K562; assay: Induction of cell cycle arrest in human K562 cells assessed as accumulation at G2/M phase after 24 hrs by propidium iodide staining based flow cytometric analysis; format: functional
In short: (§2)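 Propidium iodide/RNase A flow cytometry of ethanol-fixed cells, 10,000 gated events at 488 nm; G2/M fraction measured after 18 h treatment (HL-60, MCF-7) or 24 h (K562); mean ± S.E.M. of three independent experiments.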

[4] = test system: K562; assay: Antiproliferative activity against human K562 cells after 3 days incubation by alamar blue method; format: functional; settings: for GI50: K562, 72 h; in short: as §1
[5] = test system: MT4; assay: Antiproliferative activity against human MT4 cells after 96 hrs by MTT assay; format: functional, cell-based; settings: MT4, 96 h
In short: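 Exponentially growing MT-4 cells (CD4+ human T-cells carrying integrated HTLV-1 genome), seeded at 1×10^5 cells/mL in RPMI-1640 with 10% FCS and antibiotics. Serial dilutions of compound (DMSO stock 100 mM, diluted in medium), 37 °C, 5% CO₂, 96 h. Viability read by MTT. 50% inhibition versus untreated controls by linear regression. Mean ± SD of three independent determinations.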

[6] = test system: K562; assay: Induction of apoptosis in human K562 cells by propidium iodide staining based flow cytometric analysis; format: functional
In short: (§3)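 After treatment, cells harvested, fixed in ice-cold 70% ethanol at 4 °C, stained 30 min at 37 °C in the dark with 100 µg/mL propidium iodide plus 10 µg/mL RNase A; 10,000 gated cells analysed at 488 nm with debris excluded; apoptosis followed over time; mean ± S.E.M. of three independent experiments run in triplicate.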

[7] = test system: MCF7; assay: Antiproliferative activity against human MCF7 cells after 3 days incubation by alamar blue method; format: functional; settings: for GI50: MCF7, 72 h; in short: as §1
[8] = test system: MCF7; assay: Induction of apoptosis in human MCF7 cells by propidium iodide staining based flow cytometric analysis; format: functional; in short: as §3
[9] = test system: Nucleic Acid; assay: Induction of DNA intercalation of plasmid pQE30 DNA at 0.01 to 1 mM by electrophoretic mobility assay; format: nucleic-acid assay; settings: Escherichia coli
In short: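 Compound dissolved in methanol and incubated with double-strand plasmid pQE-30 DNA for 10 min at 37 °C; gel loading buffer added and samples run on 0.7% agarose to separate closed circular and supercoiled forms.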

[10] = test system: HL-60; assay: Induction of cell cycle arrest in human HL60 cells assessed as accumulation at G2/M phase after 18 hrs by propidium iodide staining based flow cytometric analysis; format: functional; in short: as §2
[11] = test system: HL-60; assay: Induction of apoptosis in human HL60 cells by propidium iodide staining based flow cytometric analysis; format: functional; in short: as §3
[12] = test system: MCF7; assay: Induction of cell cycle arrest in human MCF7 cells assessed as accumulation at G2/M phase after 18 hrs by propidium iodide staining based flow cytometric analysis; format: functional; in short: as §2
[13] = test system: SK-MEL-28; assay: Cytotoxicity against human SK-MEL-28 cells after 96 hrs by MTT assay; format: functional, cell-based; settings: SK-MEL-28, 96 h
In short: (§4)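 ATCC cell lines, mycoplasma-free by Hoechst staining. Haematological lines in RPMI-1640, solid-tumour and normal fibroblast lines in their own media, all with 10% FCS and antibiotics, at 37 °C in 5% CO₂. Compounds added as serial dilutions from a 100 mM DMSO stock diluted in medium. Viability by MTT after 96 h at 37 °C. Mean ± SD of three independent determinations.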

[14] = test system: WIL2-NS; assay: Cytotoxicity against human WIL2-NS cells after 96 hrs by MTT assay; format: functional, cell-based; in short: as §4
[15] = test system: MCF7; assay: Cytotoxicity against human MCF7 cells after 96 hrs by MTT assay; format: functional, cell-based; settings: MCF7, 96 h; in short: as §4
[16] = test system: HepG2; assay: Cytotoxicity against human HepG2 cells after 96 hrs by MTT assay; format: functional, cell-based; settings: HepG2, 96 h; in short: as §4
[17] = test system: CCRF-CEM; assay: Cytotoxicity against human CCRF-CEM cells after 96 hrs by MTT assay; format: functional, cell-based; in short: as §4
[18] = Cytotoxicity against human CRL7065 cells after 96 hrs by MTT assay; format: cell-based; settings: CRL-7065, 96 h; in short: as §4
[19] = test system: DU-145; assay: Cytotoxicity against human DU145 cells after 96 hrs by MTT assay; format: functional, cell-based; settings: DU-145, 96 h; in short: as §4
[20] = test system: MRC5; assay: Cytotoxicity against human MRC5 cells after 96 hrs by MTT assay; format: cell-based; settings: MRC5, 96 h; in short: as §4
[21] = Cytotoxicity against human SKMES1 cells after 96 hrs by MTT assay; format: functional, cell-based; settings: SK-MES-1, 96 h; in short: as §4
[22] = test system: CCRF-SB; assay: Cytotoxicity against human CCRF-SB cells after 96 hrs by MTT assay; format: functional, cell-based; in short: as §4

Activity [1]	GI50 [2] [µM]	GI50 [4] [µM]	GI50 [7] [µM]	Compound	Activity [2]	Activity [4]	EC50 [5] [µM]	Activity ([6]; TDE = time-dependent effect)	Activity [7]	Activity [8] [%]	Activity ([8]; TDE = time-dependent effect)	Activity ([11]; TDE = time-dependent effect)	also measured
Active	–	–	–	CC(=O)OC1=C(c2cccc3ccccc23)Oc2cc3ccccc3cc2-n2cccc21	–	–	–	–	–	–	–	–	–
Active	1.32	> 10	> 10	CS(=O)(=O)/C(C#N)=C/c1c(-c2ccccc2)[nH]c2ccccc12	Dose-dependent effect	Dose-dependent effect	0.3	tde	Dose-dependent effect	28.4	tde	tde	Activity [3]: 46.8%; Activity [6]: 47.5%; Activity [9]: inactive; Activity [10]: 39.7%; Activity [12]: 41.3%
–	2.11	> 10	> 10	N#C/C(=C\c1c(-c2ccccc2)[nH]c2ccccc12)C(=O)c1cccs1	Dose-dependent effect	Dose-dependent effect	0.4	tde	Dose-dependent effect	34.1	tde	tde	EC50 [13]: 28 µM; EC50 [14]: 6.4 µM; EC50 [15]: 29 µM; EC50 [16]: 25 µM; EC50 [17]: 1.2 µM; EC50 [18]: 45 µM; EC50 [19]: 11 µM; EC50 [20]: 20 µM; Activity [11]: 61.3%; EC50 [21]: 4 µM; EC50 [22]: 0.6 µM
